Series [1] concerns the target T1, Polycomb protein EED (Homo sapiens, UniProt O75530). The series is described as follows: Inhibition of human PRC2-EED (76 to 441 residues) expressed in Escherichia coli BL21 (DE3) using histone H3[21 to 44, K27MeO] as substrate and SAM as co-factor measured after 2 hrs by LC-MS/MS method.
The target of series [2] is T1, Polycomb protein EED. The series is described as follows: Inhibition of EED in human G401 cells assessed as reduction in H3K27 methylation measured after 48 hrs by ELISA method. It is filed as cell-based. The procedure, abridged:
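G-401 rhabdoid cells at 37 °C, 5% CO2 were seeded, grown 24 h, then given serial dilutions for 48 h against a matched DMSO control. Cells were PBS-washed, lysed in 0.4 N HCl for 30 min at 4 °C and neutralized. Lysate was coated overnight at 4 °C, blocked with TBST/5% BSA, then probed with antibody and ECL. H3K27Me3 was normalized to H3, and IC50 came from a dose-response fit.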

Series [3] in a line: Dissociation constant, pKa of the compound by electrophoresis/potentiometric method. It is filed as physicochemical.
In series [4] the target is T1, Polycomb protein EED. The series is described as follows: Binding affinity to human methionine-13Cepsilon-methyl labeled PRC2-EED (76 to 441 residues) expressed in Escherichia coli BL21 (DE3) by 2D NMR method. The method in brief:
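2D [13C,1H]-HSQC at 600 MHz, 296 K, on 40 μM selectively methionine-13Cε-methyl-labeled EED76–441 in 25 mM d-Tris pH 8, 150 mM NaCl, 2 mM d-DTT, 10% D2O. The protein was titrated with increasing ligand, and KD was derived from the chemical shift perturbations.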

The test system of another series is Pfeiffer. The series is described as follows: Antiproliferative activity against human Pfeiffer cells harboring EZH2 mutant measured after 6 days by CellTiter-Glo assay. To be noted: for EC50: 144 h. Format: functional, cell-based. The procedure, abridged: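 Exponentially growing Pfeiffer B-lymphocyte cells were exposed to compound for 6 days. Growth was read by CellTiter-Glo luminescence. Percent inhibition was taken versus a DMSO control, and IC50 was obtained by curve fitting.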
(In general: ATP-based viability assays read luminescence as a measure of living cells.)

T1 sequence (O75530 whole entry, the tested form may be a part): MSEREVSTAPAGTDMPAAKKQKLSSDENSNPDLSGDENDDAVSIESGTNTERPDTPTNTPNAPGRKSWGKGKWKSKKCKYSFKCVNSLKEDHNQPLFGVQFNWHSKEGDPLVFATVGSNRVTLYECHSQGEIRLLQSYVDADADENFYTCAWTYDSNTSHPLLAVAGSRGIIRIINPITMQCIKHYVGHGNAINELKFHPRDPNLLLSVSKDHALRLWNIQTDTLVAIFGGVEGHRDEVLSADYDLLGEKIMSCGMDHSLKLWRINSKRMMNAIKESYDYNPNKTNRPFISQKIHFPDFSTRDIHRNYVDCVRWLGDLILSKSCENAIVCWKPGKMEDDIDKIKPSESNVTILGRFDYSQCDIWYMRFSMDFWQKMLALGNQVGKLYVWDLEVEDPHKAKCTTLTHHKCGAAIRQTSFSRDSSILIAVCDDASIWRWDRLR

`COc1ccc(CC2CCCNC2)cc1` (centres undefined): the IC50 – broadly, the concentration at which inhibition is half-maximal – against Polycomb protein EED [1] is > 500 µM.

For the compound `N=C(N)N1CCCC(Cc2cccc3occc23)C1` (centres undefined), the values for the IC50 on Polycomb protein EED [2] and against Polycomb protein EED [1] were 2.5 µM and 2.1 µM, respectively. Moreover, the pKa (usually the negative logarithm of the acid dissociation constant) in series [3] is > 11.

With `N=C(N)N1CCCC(Cc2cccc3ccoc23)C1` (centres undefined), the IC50 at Polycomb protein EED [2] amounted to 2.5 µM; against Polycomb protein EED [1], 2.8 µM.

Take `Nc1ncc2n1CC(Cc1cccc3occc13)CC2` (centres undefined): the half-maximal inhibitory concentration (IC50) at Polycomb protein EED [2] stood at 12.4 µM; against Polycomb protein EED [1], 2.7 µM.

On to `c1cc(CC2CCCNC2)c2ccoc2c1` (centres undefined), for which the pKa in series [3] is 9.8. In addition, the half-inhibitory concentration (IC50) against Polycomb protein EED [1] is 40 µM.

In the case of `N=C(N)N1CCCC(Cc2cccc3c2OCO3)C1` (centres undefined), the IC50 on Polycomb protein EED [2] came out at 1.6 µM; against Polycomb protein EED [1], 3.9 µM. Also, the pKa in series [3] is > 11.

As to `COc1cccc(CC2CCCNC2)c1` (centres undefined), in series [3], the pKa is 9.9. On Polycomb protein EED [1], 95 µM corresponded to half-maximal inhibition (IC50). For the same compound, the affinity at Polycomb protein EED [4], expressed as Kd, was 32 µM.

Compound `NC(=O)N1CCCC(Cc2cccc3ccoc23)C1` (centres undefined) had an IC50 on Polycomb protein EED [1] of 174 µM.

For `c1ccc(CC2CCCNC2)cc1` (centres undefined), the IC50 against Polycomb protein EED [1] was > 500 µM.

Consider `COc1cccc(CC2CCCN(C(=N)N)C2)c1` (centres undefined), for which the pKa in series [3] was > 11. In addition, at Polycomb protein EED [1], the concentration for half-maximal inhibition (IC50) stood at 43 µM.

As to `CC(C)c1nc(N)n2c1CCC(Cc1ccccc1F)C2` (centres undefined), half-maximal inhibition at Polycomb protein EED [1] (IC50) required 7.9 µM.

As for `Nc1ncc2n1CC(Cc1cccc3c1OCO3)CC2` (centres undefined), the IC50 at Polycomb protein EED [2] amounted to 1 µM; at Polycomb protein EED [1], 1.3 µM. For the same compound, the pKa in series [3] came out at 9.2.

`COc1cc(CC2CCCNC2)ccc1F` (centres undefined): inhibition against Polycomb protein EED [1] was half-maximal at 119 µM (IC50).

As for `CC(C)c1nc(N)n2c1CCC(Cc1cccc3c1OCO3)C2` (centres undefined), on Polycomb protein EED [2], the IC50 came to 2 µM. Moreover, in the series with Pfeiffer, the Activity entry was “Dose-dependent effect” and the EC50 – broadly, the concentration that produces a half-maximal response – amounted to 3.4 µM. On Polycomb protein EED [1], 0.43 µM corresponded to half-maximal inhibition (IC50).

As for `c1cc(CC2CCCNC2)c2occc2c1` (centres undefined), 95 µM corresponded to half-maximal inhibition on Polycomb protein EED [1] (IC50).

For the compound `c1cc(CC2CCCNC2)c2c(c1)OCO2` (centres undefined), at Polycomb protein EED [1], the IC50 turned out to be 35 µM.

For the compound `COc1ccc(F)c(CC2CCc3c(C(C)C)nc(N)n3C2)c1` (centres undefined), the concentration for half-maximal inhibition (IC50) on Polycomb protein EED [2] turned out to be 2.9 µM; against Polycomb protein EED [1], 1.3 µM. Also, the concentration giving a half-maximal response (EC50) with Pfeiffer is 4.4 µM.

The values are drawn from ChEMBL document CHEMBL4041529, “Structure-Guided Design of EED Binders Allosterically Inhibiting the Epigenetic Polycomb Repressive Complex 2 (PRC2) Methyltransferase” (J Med Chem, 2017).
